# Activity calls are given as the source filed them. The calls are words filed in the database; no cut-off is given here.
# Columns and labels:
# [1] = tested on: HL-60; assay: Induction of cell cycle arrest in human HL60 cells assessed as increase in accumulation of cells at sub G1 phase at EC50 by PI staining based flow cytometric analysis; type: functional; settings: TDE = time-dependent effect
# [2] = tested on: HL-60; assay: Induction of differentiation in human HL60 cells assessed as increase in CD11b positive cells incubated for 48 hrs by 7-AAD staining-based flow cytometric analysis; type: functional, cell-based
# In short: (§1)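 Vitamin D3 at 100 nM and ATRA at 2 μM served as positive controls. Stained with APC anti-CD11b and PE anti-CD14 for 30 min at 4 °C, then 7-AAD.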
# [3] = tested on: HL-60; assay: Induction of cell cycle arrest in human HL60 cells assessed as accumulation of cells at G0/G1 phase at EC50 incubated for 18 hrs by PI staining based flow cytometric analysis (reference value: 56.3%); type: functional
# [4] = tested on: HL-60; assay: Effect on human HL60 cells assessed as fold change in LILRA5 gene expression at 1.085 uM incubated for 6 hrs by microarray-based method; type: functional
# In short: (§2)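 HL60 cells were treated in triplicate with 1.085 µM or vehicle for 6 h. Total RNA was extracted with on-column DNase treatment and profiled on expression arrays.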
# [5] = molecular target: T1, Tubulin (Homo sapiens) (UniProt P68371+Q9H4B7+P0DPH7+P68366+Q13509+Q71U36+P04350+Q3ZCM7+P07437+P68363+Q9BQE3+Q6PEY2+Q13885+Q9BVA1+Q9BUF5); assay: Inhibition of tubulin polymerization in human RS4:11 cells at 300 nM by Western blot analysis; type: cell-based; settings: TDE = time-dependent effect
# In short: (§3)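 Leukemia cells (RS4;11, CEM, HL60) treated with 300 nM for 0, 15, 30, 60 and 360 min. Western blotting for β-tubulin and p53, with lamin B1 as loading control and chemiluminescent detection.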
# [6] = tested on: HL-60; assay: Induction of cell cycle arrest in human HL60 cells assessed as accumulation of cells at G2/M phase at EC50 incubated for 12 hrs by PI staining based flow cytometric analysis (reference value: 23.0%); type: functional
# [7] = tested on: RS4-11; assay: Induction of apoptosis in human RS4:11 cells assessed as accumulation of cells at G1 phase at 300 nM incubated for 18 hrs in presence of PARP antibody by immunofluorescent staining based flow cytometric analysis relative to control; type: functional
# In short: (§4)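 RS4;11 cells treated with 300 nM or DMSO vehicle for 18 h, then pulsed with 10 μM BrdU for 1 h. Harvested cells immunostained for BrdU/PI (cell cycle), γH2AX (DNA damage) and PARP (apoptosis). Multicolor flow cytometry gated G1, sub-G2-like, G2/M and sub-G0/G1 populations.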
# [8] = tested on: HL-60; assay: Effect on human HL60 cells assessed as fold change in HOXB-AS3 gene expression at 1.085 uM incubated for 6 hrs by microarray-based method; type: functional; in short: as §2
# [9] = tested on: RS4-11; assay: Induction of cell cycle arrest in human RS4:11 cells assessed as increase in accumulation at G2/M phase at 300 nM incubated for 18 hrs by BrdU/propidium iodide staining based flow cytometric analysis; type: functional; in short: as §4
# [10] = tested on: HL-60; assay: Effect on human HL60 cells assessed as fold change in KPNA1 gene expression at 1.085 uM incubated for 6 hrs by microarray-based method; type: functional; in short: as §2
# [11] = molecular target: T1, Tubulin (Homo sapiens); assay: Induction of microtubule network depolymerization in human HeLa cells assessed as formation of abnormal chromosomal segregation at 500 nM incubated for 18 hrs by DAPI staining based fluorescence microscopic method; type: cell-based
# In short: (§5)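 HeLa cells (100,000/mL) cultured overnight on glass-bottom dishes, then exposed to 500 nM or 1 μM, or DMSO, for 18 h. Permeabilized (0.5% Triton X-100) and fixed (3.7% formaldehyde). Stained overnight at 4 °C with anti-β-tubulin, then Alexa Fluor 647 secondary for 1 h at room temperature, and DAPI 1 μg/mL for 10 min. Examined by fluorescence microscopy.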
# [12] = tested on: RS4-11; assay: Antiproliferative activity against human RS4:11 cells incubated for 48 hrs by MTT assay; type: functional, cell-based; settings: RS4-11, 48 h
# In short: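 Cells grown in RPMI-1640 with 10% FBS, penicillin/streptomycin, 37 °C, 5% CO2. After 48 h of exposure to a dilution series, MTT was added (0.5 mg/ml final) for 4 h. Formazan was dissolved overnight in acidic SDS (10% SDS, 0.01 mol/L HCl) and absorbance read at 570 and 620 nm. Survival was expressed relative to controls, and EC50 was fitted from dose-response curves.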
# [13] = tested on: HL-60; assay: Effect on human HL60 cells assessed as fold change in SPATA31A1 gene expression at 1.085 uM incubated for 6 hrs by microarray-based method; type: functional; in short: as §2
# [14] = molecular target: T1, Tubulin (Homo sapiens); assay: Induction of microtubule network depolymerization in human HeLa cells at 1 uM incubated for 18 hrs by DAPI staining based fluorescence microscopic method; type: cell-based; in short: as §5
# [15] = tested on: HL-60; assay: Effect on human HL60 cells assessed as fold change in CRADD gene expression at 1.085 uM incubated for 6 hrs by microarray-based method; type: functional; in short: as §2
# [16] = tested on: HL-60; assay: Effect on human HL60 cells assessed as fold change in MIR4658 gene expression at 1.085 uM incubated for 6 hrs by microarray-based method; type: functional; in short: as §2
# [17] = molecular target: T1, Tubulin (Homo sapiens); assay: Inhibition of tubulin polymerization in human CEM cells at 300 nM by Western blot analysis; type: cell-based; settings: TDE = time-dependent effect; in short: as §3
# [18] = tested on: HL-60; assay: Effect on human HL60 cells assessed as fold change in SPRY1 gene expression at 1.085 uM incubated for 6 hrs by microarray-based method; type: functional; in short: as §2
# [19] = tested on: HL-60; assay: Effect on human HL60 cells assessed as fold change in USP24 gene expression at 1.085 uM incubated for 6 hrs by microarray-based method; type: functional
# [20] = tested on: HL-60; assay: Effect on human HL60 cells assessed as fold change in NPIPB8 gene expression at 1.085 uM incubated for 6 hrs by microarray-based method; type: functional; in short: as §2
# [21] = tested on: RS4-11; assay: Induction of apoptosis in human RS4:11 cells assessed as accumulation of cells at G2 phase at 300 nM incubated for 18 hrs in presence of PARP antibody by immunofluorescent staining based flow cytometric analysis relative to control; type: functional; in short: as §4
# [22] = tested on: HL-60; assay: Induction of cell cycle arrest in human HL60 cells assessed as accumulation of cells at S phase at EC50 incubated for 18 hrs by PI staining based flow cytometric analysis (reference value: 19.0%); type: functional
# [23] = tested on: HL-60; assay: Effect on human HL60 cells assessed as fold change in TM2D3 gene expression at 1.085 uM incubated for 6 hrs by microarray-based method; type: functional; in short: as §2
# [24] = tested on: HL-60; assay: Effect on human HL60 cells assessed as fold change in TIAL1 gene expression at 1.085 uM incubated for 6 hrs by microarray-based method; type: functional; in short: as §2
# [25] = tested on: HeLa; assay: Induction of cell cycle arrest in human HeLa cells assessed as formation of condensed chromosomes at 500 nM incubated for 18 hrs by DAPI staining based fluorescence microscopic method; type: functional; in short: as §5
# [26] = tested on: HL-60; assay: Induction of differentiation in human HL60 cells assessed as increase in CD14 positive cells incubated for 48 hrs by 7-AAD staining-based flow cytometric analysis; type: functional, cell-based; in short: as §1
# [27] = tested on: HL-60; assay: Effect on human HL60 cells assessed as fold change in FBXO25 gene expression at 1.085 uM incubated for 6 hrs by microarray-based method; type: functional; in short: as §2
# [28] = tested on: RS4-11; assay: Induction of cell cycle arrest in human RS4:11 cells assessed as decrease in accumulation at G1 phase at 300 nM incubated for 18 hrs by BrdU/propidium iodide staining based flow cytometric analysis; type: functional; in short: as §4
structure (smiles),measurement,setting,value
COC(=O)c1[nH]c2cc(OC)ccc2c1-c1ccc(C(F)(F)F)cc1,Activity,[1],Tde
same,Activity,[2],Dose-dependent effect
same,Activity,[3],10.6%
same,fold change (FC),[4],-1.64
same,inhibition,[5],Tde
same,Activity,[6],48%
same,Activity,[7],7%
same,fold change (FC),[8],-1.54
same,Activity,[9],Active
same,fold change (FC),[10],1.89
same,Activity,[11],Active
same,EC50,[12],300 nM
same,fold change (FC),[13],-1.61
same,Activity,[14],Active
same,fold change (FC),[15],1.61
same,fold change (FC),[16],-1.72
same,inhibition,[17],Tde
same,fold change (FC),[18],-1.5
same,fold change (FC),[19],1.74
same,fold change (FC),[20],1.5
same,Activity,[21],1.5%
same,Activity,[22],8.92%
same,fold change (FC),[23],-1.65
same,fold change (FC),[24],1.63
same,Activity,[25],Active
same,Activity,[26],Dose-dependent effect
same,fold change (FC),[27],1.71
same,Activity,[28],Active

# Reference: ChEMBL document CHEMBL4359879, “Synthesis and evaluation of 2-carboxy indole derivatives as potent and selective anti-leukemic agents” (Eur J Med Chem, 2019)
